Measured values of several laboratories.
Compare with care: the assays were run in different laboratories.
Target: Misshapen-like kinase 1 (MINK1, Homo sapiens, UniProt Q8N4C8)

With Cn1cncc1[C@@](O)(COc1ccc(C#N)cc1-c1ccc(OC(F)(F)F)cc1)c1ccc(C#N)cc1 the remaining binding was 100% (cell-free assay, competition with immobilised ligand; 1 µM).
For Cc1nn(C)cc1-c1nc2c(N3CCN(Cc4ccc(Cl)cc4)CC3)c(Cl)cnc2[nH]1, the remaining binding was 84% (binding, competition with immobilised ligand; 1 µM).
O=c1[nH]c2ccccc2n1C1CCN(Cc2ccc(-c3[nH]c4cc5ncnc5cc4nc3-c3ccccc3)cc2)CC1 has a remaining signal of 103% (cell-free assay; 0.5 µM).
Nc1ncc(-c2nc(N3CCOCC3)nc(N3CCOCC3)n2)c(C(F)F)n1 gave a remaining binding of 66% (binding, competition with immobilised ligand; 10 µM).
Cn1cc(-c2cccc(N3CCc4c(sc5c4CC(C)(C)C5)C3=O)c2CO)cc(Nc2ccncn2)c1=O has an inhibition of 11% (enzyme activity, inhibitor; 1 µM).
For CC(C)(C)c1cc(C=C(C#N)C#N)cc(Br)c1O, the remaining activity was 111% (enzyme activity, inhibitor; 0.5 µM).
The inhibition of C#Cc1n[nH]c2c(-c3cn([C@@H](C)c4ccccn4)c(=O)[nH]c3=O)cc(F)cc12 is reported as 5.6% (enzyme activity, inhibitor; 0.1 µM).
With N#CC1(c2ccccn2)CCN(Cc2cc(C(=O)O)c(=O)n3ccccc23)CC1 the remaining binding was 92% (cell-free assay, competition with immobilised ligand; 1 µM).
With Cn1cc(-c2cc(F)cc(N3CCn4c(cc5c4CCCC5)C3=O)c2CO)cc(Nc2ccc(N3CCN(C4COC4)CC3)cn2)c1=O the inhibition was 12% (enzyme activity, inhibitor; 0.1 µM).
C#Cc1n[nH]c2c(-c3cn([C@@H](C)c4ccccc4)c(=O)[nH]c3=O)cc(F)cc12 has an inhibition of 2% (enzyme activity, inhibitor; 0.1 µM).
